The results in this text go back to ChEMBL document CHEMBL1148314, “4-(omega-(alkyloxy)alkyl)-1H-imidazole derivatives as histamine H(3) receptor antagonists/agonists” (J Med Chem, 2004).

Each structure is given as a SMILES string. Some results are limits rather than exact numbers.

Assay [1] concerns the target Histamine H1 receptor (Cavia porcellus, UniProt P31389). In words: Functional Histamine H1 receptor antagonistic activity in vitro assay on guinea pig ileum. The note with it: read-out: pA2 (converted). Type of assay: tissue-based. In short, it runs like this: (§1)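 Isolated guinea-pig tissues, spontaneously beating right atrium for H2 and ileum for H1, tested by standard methods. At least triplicate; values are means.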

Assay [2] concerns Mus musculus. Put plainly: Potency after oral administration in vivo in mice. The class given is functional.
For assay [3], the target named is Histamine H2 receptor (Cavia porcellus, UniProt P47747). Put plainly: Functional H2 receptor antagonistic activity in vitro assay on the isolated spontaneously beating guinea-pig right atrium. Type of assay: tissue-based, Cardiac atrium. Conditions: read-out: pA2 (converted). In short, it runs like this: as §1
Chain of Histamine H2 receptor (P47747 whole entry): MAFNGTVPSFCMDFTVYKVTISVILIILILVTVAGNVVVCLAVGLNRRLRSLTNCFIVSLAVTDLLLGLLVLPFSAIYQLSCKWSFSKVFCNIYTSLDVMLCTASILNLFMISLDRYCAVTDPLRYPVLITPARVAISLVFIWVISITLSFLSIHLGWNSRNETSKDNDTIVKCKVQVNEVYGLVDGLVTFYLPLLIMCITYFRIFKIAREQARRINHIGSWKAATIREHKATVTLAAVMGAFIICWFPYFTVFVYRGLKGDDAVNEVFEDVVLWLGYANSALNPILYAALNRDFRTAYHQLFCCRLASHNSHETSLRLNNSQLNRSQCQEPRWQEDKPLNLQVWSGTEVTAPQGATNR
Assay [4] has as its target T1, Histamine H3 receptor (Rattus norvegicus, UniProt Q9QYN8). Put plainly: In vitro […] against rat histamine H3 receptor. Put shortly: (§2)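 Rat cerebral cortex synaptosomes preloaded 30 min at 37 °C with L-[3H]histidine 0.4 μM in modified Krebs–Ringer, washed, then depolarized 2 min with 2 or 30 mM K+. Drugs and 1 μM histamine added 5 min before the stimulus. [3H]histamine measured by scintillation after purification; Ki by Cheng–Prusoff, mean ± SEM of at least three experiments.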

The target in assay [5] is T1, Histamine H3 receptor. In words: Functional Histamine H3 receptor antagonistic activity in vitro assay on synaptosomes of rat cerebral cortex. The class given is subcellular, Brain. In short, it runs like this:
as §2

Assay [6] has as its target Histamine H3 receptor (Cavia porcellus, UniProt Q9JI35). In words: Functional Histamine H3 receptor antagonistic activity in vitro assay on guinea pig ileum. Type of assay: tissue-based. Conditions: read-out: pA2 (converted). In short, it runs like this: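 Guinea-pig ileal longitudinal muscle–myenteric plexus strips at about 7.5 mN in Krebs–Henseleit, 37 °C, 95% O2/5% CO2, mepyramine 1 μM present. Field stimulated at 15 V, 0.5 ms, 0.1 Hz. Cumulative (R)-α-methylhistamine curves (1–1000 nM) recorded before and after antagonist; rightward shift corrected by the shift in daily controls.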

Assay [7] concerns the target T2, Histamine H3 receptor (Homo sapiens, UniProt Q9Y5N1). In words: (§3) Effect on specific [35S]GTP-gamma-S, Binding to HEK293 cell membranes expressing the human Histamine H3 receptor. Type of assay: functional. In short, it runs like this: (§4)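 HEK293 cells stably transfected with human H3 receptor (selected with 2 mg/mL G418, maintained in 1 mg/mL). Membranes prepared in Tris/HCl 50 mM pH 7.5; 10–20 μg protein incubated 60 min at 20 °C with 0.1 nM [35S]GTPγS ± drug in Tris 50 mM, NaCl 100 mM, MgCl2 10 mM, GDP 10 μM.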
For orientation: Binding of GTPγS marks nucleotide exchange on a G protein.

Assay [8] deals with T2, Histamine H3 receptor. Described as §3. Type of assay: functional. Put shortly: as §4
This is another data set of the same source.

In general, ED50 refers to the midpoint of the dose-response relation. Read a high ED50 as a need for a large dose. The term Ki denotes a measure of affinity in units of concentration, obtained from inhibition or displacement. Usually EC50 stands for the concentration giving half of the maximal effect. Lower therefore signals greater potency.

Chain of Histamine H1 receptor (P31389 whole entry): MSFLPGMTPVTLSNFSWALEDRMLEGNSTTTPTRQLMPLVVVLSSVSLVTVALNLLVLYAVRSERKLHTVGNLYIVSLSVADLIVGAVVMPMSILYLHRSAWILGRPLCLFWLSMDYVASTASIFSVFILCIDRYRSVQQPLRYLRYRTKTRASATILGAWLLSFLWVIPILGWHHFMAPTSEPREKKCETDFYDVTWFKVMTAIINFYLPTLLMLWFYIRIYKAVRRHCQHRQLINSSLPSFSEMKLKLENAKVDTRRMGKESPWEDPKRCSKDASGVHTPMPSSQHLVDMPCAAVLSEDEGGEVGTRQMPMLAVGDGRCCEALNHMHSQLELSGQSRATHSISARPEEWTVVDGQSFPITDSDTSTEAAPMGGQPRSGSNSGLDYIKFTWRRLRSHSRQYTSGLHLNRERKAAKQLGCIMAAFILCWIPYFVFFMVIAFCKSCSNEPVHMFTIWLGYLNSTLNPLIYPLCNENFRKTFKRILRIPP
Chain of Histamine H3 receptor (Cavia porcellus, UniProt Q9JI35) (Q9JI35 whole entry): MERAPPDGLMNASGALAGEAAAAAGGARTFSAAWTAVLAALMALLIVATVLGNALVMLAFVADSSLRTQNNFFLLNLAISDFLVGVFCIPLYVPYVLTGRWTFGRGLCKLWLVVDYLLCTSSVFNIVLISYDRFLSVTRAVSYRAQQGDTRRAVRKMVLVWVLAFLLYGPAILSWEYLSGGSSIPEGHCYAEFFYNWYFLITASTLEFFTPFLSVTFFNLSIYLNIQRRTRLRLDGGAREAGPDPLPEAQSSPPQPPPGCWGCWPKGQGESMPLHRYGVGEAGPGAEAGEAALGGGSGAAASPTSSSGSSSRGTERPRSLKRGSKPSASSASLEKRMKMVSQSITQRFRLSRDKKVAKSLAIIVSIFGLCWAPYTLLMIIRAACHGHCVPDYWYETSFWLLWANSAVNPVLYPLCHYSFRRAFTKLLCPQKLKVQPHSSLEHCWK
T2 sequence (Q9Y5N1 whole entry): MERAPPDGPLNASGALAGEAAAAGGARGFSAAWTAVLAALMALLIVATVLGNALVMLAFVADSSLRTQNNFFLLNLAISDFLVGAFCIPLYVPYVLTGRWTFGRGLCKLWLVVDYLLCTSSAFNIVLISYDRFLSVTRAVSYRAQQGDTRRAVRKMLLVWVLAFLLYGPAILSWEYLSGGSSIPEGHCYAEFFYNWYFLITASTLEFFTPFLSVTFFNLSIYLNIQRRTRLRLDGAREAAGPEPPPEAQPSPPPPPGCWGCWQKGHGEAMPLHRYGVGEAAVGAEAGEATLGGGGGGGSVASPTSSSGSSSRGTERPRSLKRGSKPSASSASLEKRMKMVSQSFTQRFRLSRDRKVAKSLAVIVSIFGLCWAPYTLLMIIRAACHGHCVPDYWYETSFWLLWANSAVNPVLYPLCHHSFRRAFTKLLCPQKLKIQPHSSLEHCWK
T1 sequence (Q9QYN8 whole entry): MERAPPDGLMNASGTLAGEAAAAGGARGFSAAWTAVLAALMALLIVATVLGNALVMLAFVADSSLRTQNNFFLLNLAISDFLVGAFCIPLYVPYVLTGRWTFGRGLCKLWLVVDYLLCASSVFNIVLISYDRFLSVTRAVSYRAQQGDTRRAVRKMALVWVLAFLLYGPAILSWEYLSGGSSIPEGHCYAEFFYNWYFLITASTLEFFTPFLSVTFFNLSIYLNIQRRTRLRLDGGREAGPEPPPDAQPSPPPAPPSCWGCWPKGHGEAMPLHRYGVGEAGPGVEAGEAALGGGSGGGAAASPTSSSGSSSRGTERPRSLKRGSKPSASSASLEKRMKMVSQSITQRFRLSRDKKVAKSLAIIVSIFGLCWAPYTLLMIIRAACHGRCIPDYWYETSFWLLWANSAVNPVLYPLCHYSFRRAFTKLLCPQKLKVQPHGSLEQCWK

For `CCOCCCc1c[nH]cn1.O=C(O)C(=O)O`, the Kb in assay [1] is above 100000 nM; in assay [3], above 31600 nM. Moreover, it took a dose of 0.26 mg/kg to reach the 50% effect level in assay [2] (ED50).

As for `COCCOCCCc1c[nH]cn1`, in assay [4], the Ki was around 400 nM.

`COCCCc1c[nH]cn1.O=C(O)C(=O)O`: the Kb in assay [1] was above 100000 nM; in assay [3] it was above 31600 nM. Besides, the ED50 in assay [2] was around 10 mg/kg. Moreover, the Ki in assay [4] was 290 nM; in assay [5], 316 nM.

As to `c1ccc(CC(COCCCc2c[nH]cn2)c2ccccc2)cc1` (stereo not given), affinity in assay [4] was put at a Ki of 184 nM.

Turning to `O=C(CCCOCCCc1c[nH]cn1)c1ccc(F)cc1.O=C(O)C(=O)O`, the ED50 in assay [2] came out at 0.28 mg/kg. In assay [4], this compound showed a Ki of 14 nM.

`CC(=O)CCOCCCc1c[nH]cn1` returned a Ki in assay [4] of 143 nM.

In the case of `CCCOCCCc1c[nH]cn1.O=C(O)C(=O)O`, the Kb in assay [1] and in assay [3] was above 31600 nM in each case. This compound also yielded an ED50 in assay [2] of 1.8 mg/kg. Besides, the Ki in assay [4] is 230 nM; in assay [5], 251 nM.

As to `O=C(O)/C=C\C(=O)O.c1nc(COCCC2CCCCC2)c[nH]1`, the ED50 in assay [2] was above 10 mg/kg. In assay [4], this compound came in with a Ki above 500 nM.

On to `c1ccc(C(OCCCc2cnc[nH]2)(c2ccccc2)c2ccccc2)cc1`, for which the ED50 in assay [2] was above 10 mg/kg. In assay [4], this compound came in with a Ki above 500 nM.

As to `CCCCCCCOCCCc1c[nH]cn1`, the Kb in assay [1] is above 100000 nM; in assay [6] it was 15.8 nM; in assay [3], 2000 nM. In assay [5], this compound had a Ki of 15.8 nM.

With `CCCCCCCCOCCCc1c[nH]cn1.O=C(O)/C=C\C(=O)O`, the results for the Kb in assay [1], in assay [6] and in assay [3] were 15800 nM, 100 nM and 2510 nM, respectively. The same compound yielded an ED50 in assay [2] above 10 mg/kg.

With `N#CCCOCCCc1c[nH]cn1.O=C(O)C(=O)O`, in assay [2], the 50% effect level (ED50) was put at a dose of 3.2 mg/kg. In assay [4], this compound registered a Ki of 674 nM.

For `c1nc(COCC2CCCCC2)c[nH]1`, the Ki in assay [4] was above 500 nM; in assay [5], above 1000 nM.

`CCCCCCOCCCc1c[nH]cn1.O=C(O)/C=C\C(=O)O`: the results for the Kb in assay [1], in assay [6] and in assay [3] were 7940 nM, 39.8 nM and 10000 nM, respectively. In assay [2], the ED50 was above 30 mg/kg. The compound further had an Intrinsic activity in assay [7] of 0.49. In addition, the Ki was 14 nM in assay [4] and 12.6 nM in assay [5]. In assay [8], this compound came in with an EC50 of 40 nM.

For `S=C(NC1CCCCC1)N1CCC(c2cnc[nH]2)CC1` [THIOPERAMIDE], in assay [2], the ED50 came out at 1 mg/kg.

The compound `O=C(c1ccc(OCCCc2c[nH]cn2)cc1)C1CC1` [CIPROXIFAN] had an ED50 in assay [2] of 0.14 mg/kg.

In assay [4], `c1nc(COCCCC2CCCCC2)c[nH]1` gave a Ki of at least 500 nM.

`c1nc(CCCOCC2CC2)c[nH]1` had a Ki in assay [4] of 167 nM. That is a sub-micromolar value.

Turning to `C=CCOCCCc1c[nH]cn1.O=C(O)C(=O)O`, the results for the Kb in assay [1] and in assay [3] were above 316000 nM and above 31600 nM, respectively. In assay [2], this compound registered an ED50 of 0.33 mg/kg. In assay [7], the Intrinsic activity came out at 0.63. Also, the Ki in assay [4] and in assay [5] was 200 nM in each case. This compound came in with an EC50 in assay [8] of 336 nM.

In turn, `O=C(COCCCc1c[nH]cn1)c1cccc([N+](=O)[O-])c1` had a Ki in assay [4] above 500 nM.

Turning to `CCCCOCCCc1c[nH]cn1.O=C(O)/C=C\C(=O)O`, in assay [2], the ED50 was above 10 mg/kg. The compound further yielded an Intrinsic activity in assay [7] of 0.39. In assay [4], this compound gave a Ki of 56 nM. Moreover, the response in assay [8] was half-maximal at 311 nM (EC50).

As for `C#CCCCOCCCc1c[nH]cn1`, the Kb in assay [6] is 316 nM. Besides, the Ki in assay [4] was 38 nM; in assay [5], 39.8 nM.

In the case of `O=C(O)/C=C\C(=O)O.c1nc(CCCOCCCC2CCCC2)c[nH]1`, the Kb in assay [1] was 20000 nM; in assay [6] it was 15.8 nM; in assay [3], 5010 nM. The compound also yielded an ED50 in assay [2] of 0.28 mg/kg. Moreover, the Ki in assay [4] was 7 nM; in assay [5], 6.31 nM.

Take `O=C(COCCCc1c[nH]cn1)c1ccccc1.O=C(O)/C=C\C(=O)O`: the ED50 in assay [2] was above 10 mg/kg. This compound had a Ki in assay [4] above 500 nM.

As for `O=C(O)/C=C\C(=O)O.c1nc(CCCOCCCC2CCCCC2)c[nH]1`, the Kb in assay [1] was 7940 nM; in assay [3] it was 50100 nM. Further, in assay [2], the 50% effect level (ED50) was put at a dose of 1 mg/kg. In addition, the affinity in assay [5] corresponds to a Ki of 20 nM.

With `c1nc(COCC2CC3CCC2C3)c[nH]1` (stereo not given), the Ki in assay [4] was around 500 nM.

`CCCCCOCCCc1c[nH]cn1.O=C(O)/C=C\C(=O)O`: the results for the Kb in assay [1], in assay [6] and in assay [3] were 20000 nM, 63.1 nM and above 31600 nM, respectively. Moreover, in assay [2], the ED50 is above 30 mg/kg. In addition, the Intrinsic activity in assay [7] came out at 0.47. The Ki in assay [4] was 33 nM; in assay [5], 31.6 nM. This compound yielded an EC50 in assay [8] of 97 nM.

In turn, `CC(C)(C)OCCc1c[nH]cn1.O=C(O)C(=O)O` yielded an ED50 in assay [2] above 10 mg/kg. In assay [4], this compound displayed a Ki above 500 nM.

In assay [2], `C=CCCCOCCCc1c[nH]cn1.O=C(O)C(=O)O` came in with an ED50 of at least 10 mg/kg. This compound also displayed a Ki in assay [4] of 27 nM.

As for `c1nc(CCCOCCC2CCCCC2)c[nH]1`, the figures for the Ki in assay [4] and in assay [5] were 11 nM and 10 nM, respectively.

As to `C#CCOCCCc1c[nH]cn1.O=C(O)C(=O)O`, the Kb is above 316000 nM in assay [1] and above 31600 nM in assay [3]. Moreover, the ED50 in assay [2] was 0.57 mg/kg. The compound also returned an Intrinsic activity in assay [7] of 0.73. Moreover, the Ki was 190 nM in assay [4] and 200 nM in assay [5]. Also, the EC50 in assay [8] came to 135 nM.

With `CC(C)(C)OCCCc1c[nH]cn1.O=C(O)/C=C\C(=O)O`, the Kb in assay [1] was above 100000 nM; in assay [3], above 31600 nM. Besides, in assay [2], it took a dose of 1.3 mg/kg to reach the 50% effect level (ED50). In addition, the Ki is 120 nM in assay [4] and 126 nM in assay [5].
